How the values were obtained:
[1] = molecular target: C-C chemokine receptor type 5 (Homo sapiens, UniProt P51681); experiment: Inhibitory concentration for displacement of [125I]-MIP-1 alpha from recombinant human CC chemokine receptor 5 (CCR5) expressed in CHO cell; assay type: cell-based
Procedure, shortened: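 Competitive binding to CCR5 on CHO cell membranes, read as displacement of [125I]-labeled MIP-1α. IC50 values are means of triplicate determinations. Standard errors were normally <15% within an assay. Assay-to-assay variation was within ±2-fold, judged from a standard compound.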

in vivo [2] = details: rat
HeLa [3] = experiment: Antiviral activities in a cell culture HIV-1 infectivity inhibition assay using HeLa cells plus 50% normal human serum; assay type: functional
in vivo [4] = details: rat, plasma
HeLa [5] = experiment: Antiviral activities in a cell culture HIV-1 infectivity inhibition assay using HeLa cells; assay type: functional; details: Homo sapiens
in vivo [6] = details: rat; remark: listed apart in the source
Rattus norvegicus = organism: Rattus norvegicus; experiment: (§1) Inhibitory activity against rat Na+ channel site 2 at 10 uM
[7] = molecular target: L-type calcium channel, benzothiazepine site (Rattus norvegicus, UniProt P22002+P27732+Q02485); experiment: Inhibition of binding to rat L-type Calcium channel benzothiazepine site at 10 uM; assay type: functional
[8] = molecular target: Sodium-dependent dopamine transporter (Homo sapiens, UniProt Q01959); experiment: Inhibitory activity against human dopamine transporter at 10 uM
[9] = molecular target: Sodium-dependent noradrenaline transporter (Homo sapiens) (UniProt P23975); experiment: Inhibitory activity against human adrenergic norepinephrine transporter at 10 uM
D(3) dopamine receptor = D(3) dopamine receptor (Homo sapiens, UniProt P35462); experiment: Inhibitory activity against human dopamine receptor D3 at 10 uM
[10] = Plasma clearance in dog (dosed as a mixture of five compounds at 0.5 mpk each via iv only); assay type: ADME, organism-based, Canis lupus familiaris; details: read-out: Clp
Procedure, shortened: (§2)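 Dogs received a five-compound cassette by iv only, 0.5 mpk of each compound.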

[11] = Half life in dog (dosed as a mixture of five compounds at 0.5 mpk each via iv only); assay type: ADME, organism-based, Canis lupus familiaris; details: in vivo; procedure, shortened: as §2
Canis familiaris = experiment: […] AUCN in dog ( (dosed as a mixture of five compounds at 0.5 mpk each via iv only); assay type: ADME, organism-based, Canis lupus familiaris; details: in vivo
[12] = In vitro antiviral activity using peripheral blood mononuclear cell (PBMC) HIV-1 spread assay in presence of 50% normal human serum; assay type: functional
[13] = In vitro antiviral activity using peripheral blood mononuclear cell (PBMC) HIV-1 spread assay; assay type: functional; details: Homo sapiens
[14] = as §1

Sodium-dependent dopamine transporter, sequence (Q01959 whole entry): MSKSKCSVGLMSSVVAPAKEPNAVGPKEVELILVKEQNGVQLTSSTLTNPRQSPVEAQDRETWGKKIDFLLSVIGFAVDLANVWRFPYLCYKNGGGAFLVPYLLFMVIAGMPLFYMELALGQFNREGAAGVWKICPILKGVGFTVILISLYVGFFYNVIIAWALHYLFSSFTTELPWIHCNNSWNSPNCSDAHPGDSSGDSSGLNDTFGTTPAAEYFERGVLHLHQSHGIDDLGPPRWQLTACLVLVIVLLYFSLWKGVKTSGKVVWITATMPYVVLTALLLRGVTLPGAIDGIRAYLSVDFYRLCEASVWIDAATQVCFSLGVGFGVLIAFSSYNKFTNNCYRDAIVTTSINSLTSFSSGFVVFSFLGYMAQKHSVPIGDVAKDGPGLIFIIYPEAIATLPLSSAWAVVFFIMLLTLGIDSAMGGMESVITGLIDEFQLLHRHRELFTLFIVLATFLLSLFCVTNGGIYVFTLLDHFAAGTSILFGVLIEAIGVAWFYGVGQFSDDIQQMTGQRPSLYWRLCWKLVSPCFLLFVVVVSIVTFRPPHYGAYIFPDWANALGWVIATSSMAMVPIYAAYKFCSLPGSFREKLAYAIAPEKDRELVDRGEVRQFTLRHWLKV
Sodium-dependent noradrenaline transporter (Homo sapiens), sequence (P23975 whole entry): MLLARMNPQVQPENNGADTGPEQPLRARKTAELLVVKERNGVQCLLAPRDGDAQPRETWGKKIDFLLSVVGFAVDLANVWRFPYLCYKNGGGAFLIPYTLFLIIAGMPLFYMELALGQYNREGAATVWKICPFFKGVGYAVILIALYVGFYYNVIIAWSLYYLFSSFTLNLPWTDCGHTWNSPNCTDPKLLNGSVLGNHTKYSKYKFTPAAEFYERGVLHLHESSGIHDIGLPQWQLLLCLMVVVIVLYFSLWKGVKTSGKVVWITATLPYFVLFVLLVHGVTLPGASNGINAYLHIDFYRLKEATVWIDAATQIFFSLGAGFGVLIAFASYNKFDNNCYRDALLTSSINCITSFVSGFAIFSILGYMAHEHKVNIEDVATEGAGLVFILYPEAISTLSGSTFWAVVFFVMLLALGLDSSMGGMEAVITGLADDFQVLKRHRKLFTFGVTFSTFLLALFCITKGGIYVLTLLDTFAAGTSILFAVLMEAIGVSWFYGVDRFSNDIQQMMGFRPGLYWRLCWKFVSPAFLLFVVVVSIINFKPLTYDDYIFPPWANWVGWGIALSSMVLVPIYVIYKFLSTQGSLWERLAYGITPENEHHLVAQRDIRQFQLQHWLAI
D(3) dopamine receptor, sequence (P35462 whole entry): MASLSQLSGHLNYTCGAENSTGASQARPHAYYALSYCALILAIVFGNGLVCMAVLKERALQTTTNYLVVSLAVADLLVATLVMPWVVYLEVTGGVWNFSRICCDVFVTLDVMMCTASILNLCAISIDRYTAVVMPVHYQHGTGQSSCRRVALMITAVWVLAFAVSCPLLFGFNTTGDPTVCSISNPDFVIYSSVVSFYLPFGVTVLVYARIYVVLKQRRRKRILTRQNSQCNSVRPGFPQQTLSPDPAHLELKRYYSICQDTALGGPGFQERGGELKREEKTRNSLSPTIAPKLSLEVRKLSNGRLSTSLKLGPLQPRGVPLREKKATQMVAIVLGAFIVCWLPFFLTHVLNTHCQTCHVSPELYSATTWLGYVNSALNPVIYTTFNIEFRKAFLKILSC
C-C chemokine receptor type 5, sequence (P51681 whole entry): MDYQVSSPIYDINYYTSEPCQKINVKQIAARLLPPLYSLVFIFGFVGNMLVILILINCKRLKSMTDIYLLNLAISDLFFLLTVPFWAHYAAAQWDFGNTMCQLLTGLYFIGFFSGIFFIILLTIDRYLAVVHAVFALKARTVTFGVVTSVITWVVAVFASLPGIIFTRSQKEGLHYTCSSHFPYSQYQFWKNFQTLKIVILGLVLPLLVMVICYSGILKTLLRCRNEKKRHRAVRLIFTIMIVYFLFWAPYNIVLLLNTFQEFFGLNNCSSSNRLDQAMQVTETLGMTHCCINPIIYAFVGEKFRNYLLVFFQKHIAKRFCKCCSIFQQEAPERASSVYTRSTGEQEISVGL

Row | Compound | IC50 [1] [nM] | half-life (in vivo [2]) [h] | IC90 (HeLa [3]) [nM] | clearance (in vivo [4]) [mL/min/kg] | IC90 (HeLa [5]) [nM] | bioavailability (in vivo [6]) [%] | further results
1 | CC[C@H](C)[C@H](C(=O)O)N1C[C@H](CN2CCC(c3cc(Cc4ccc(OC5CCC5)cc4)nn3CC)CC2)[C@@H](c2cccc(F)c2)C1 | 1.3 | 1.2 | 11 | 2.7 | < 0.14 | 68 | 
2 | CC[C@@H](C)[C@H](C(=O)O)N1C[C@H](CN2CCC(c3cc(Cc4ccc(OC(C)(C)C)cc4)nn3CC)CC2)[C@@H](c2cccc(F)c2)C1 | 1.6 | 2.7 | 3.7 | 0.97 | < 0.14 | 23 | 
3 | CCOc1ccc(Cc2cc(C3CCN(C[C@H]4CN([C@@H](C(=O)O)[C@@H](C)CC)C[C@@H]4c4cccc(F)c4)CC3)n(CC)n2)cc1 | 0.6 | 0.98 | 33 | 4.4 | < 0.14 | 5.9 | 
4 | CC[C@@H](C)[C@H](C(=O)O)N1C[C@H](CN2CCC(c3cc(Cc4ccc(C#N)cc4)nn3CC)CC2)[C@@H](c2cccc(F)c2)C1 | 1.3 | 0.74 | 33 | 9.8 | 0.4 | 3.1 | 
5 | CCn1nc(Cc2ccc(OC(C)C)cc2)cc1C1CCN(C[C@H]2CN([C@@H](C(=O)O)C(C)(C)C)C[C@@H]2c2cccc(F)c2)CC1 | 0.7 | 1.4 | 11 | 0.98 | < 0.14 | 49 | 
6 | CCn1nc(Cc2ccc(C(C)(C)C)cc2)cc1C1CCN(C[C@H]2CN([C@@H](C(=O)O)C(C)(C)C)C[C@@H]2c2cccc(F)c2)CC1 | 0.4 | 2.5 | 33 | 1.1 | 0.4 | 77 | 
7 | CCn1nc(Cc2ccc(S(C)(=O)=O)cc2)cc1C1CCN(C[C@H]2CN([C@@H](C(=O)O)C(C)C)C[C@@H]2c2cccc(F)c2)CC1 | 3.5 | 0.38 | 33 | 11 | 3.7 | 5.4 | 
8 | CCn1nc(Cc2ccccc2)cc1C1CCN(C[C@H]2CN([C@@H](C(=O)O)C(C)C)C[C@@H]2c2cccc(F)c2)CC1 |  | 1.4 | 300 |  |  |  | inhibition (Rattus norvegicus): 32%; inhibition at 10 µM [7]: -3%; inhibition [8]: 15%; inhibition [9]: 21%; inhibition (D(3) dopamine receptor): 45%
9 | CCn1nc(Cc2ccc(-c3ccccc3)cc2)cc1C1CCN(C[C@H]2CN([C@@H](C(=O)O)C(C)C)C[C@@H]2c2cccc(F)c2)CC1 | 0.3 | 5.7 | 100 | 0.32 | < 0.14 | 26 | 
10 | CCOc1ccc(Cc2cc(C3CCN(C[C@H]4CN([C@@H](C(=O)O)C(C)(C)C)C[C@@H]4c4cccc(F)c4)CC3)n(CC)n2)cc1 | 0.9 | 1.4 | 33 | 1.7 | 0.4 | 68 | clearance [10]: 13 mL/min/kg; half-life [11]: 1.8 h; AUC N (Canis familiaris): 2.3 uM hr dose-1
11 | CC[C@H](C)[C@H](C(=O)O)N1C[C@H](CN2CCC(c3cc(Cc4ccc(C(C)(C)C)cc4)nn3CC)CC2)[C@@H](c2cccc(F)c2)C1 | 0.3 | 1.4 | 11 | 1.6 | 0.4 | 9.2 | 
12 | CCn1nc(Cc2ccc(S(C)(=O)=O)cc2)cc1C1CCN(C[C@H]2CN([C@@H](C(=O)O)C(C)(C)C)C[C@@H]2c2cccc(F)c2)CC1 | 1.6 |  | 11 |  | < 0.14 |  | IC95 [12]: 8.1 nM; inhibition (Rattus norvegicus): 7%; inhibition at 10 µM [7]: 15%; inhibition [8]: 36%; clearance [10]: 108 mL/min/kg; inhibition [9]: 13%; IC95 [13]: 6.2 nM; inhibition (D(3) dopamine receptor): 39%; half-life [11]: 0.55 h; AUC N (Canis familiaris): 0.24 uM hr dose-1
13 | CCn1nc(Cc2cccc(F)c2)cc1C1CCN(C[C@H]2CN([C@@H](C(=O)O)C(C)C)C[C@@H]2c2cccc(F)c2)CC1 | 1.3 | 0.8 | 300 | 3.9 | 11 | 40 | 
14 | CC[C@H](C)[C@H](C(=O)O)N1C[C@H](CN2CCC(c3cc(Cc4ccc(OC)c(OC)c4)nn3CC)CC2)[C@@H](c2cccc(F)c2)C1 | 1.5 |  | 33 |  | 0.4 |  | IC50 [14]: 7200 nM; inhibition at 10 µM [7]: 36%; inhibition [8]: -4%; inhibition [9]: 15%; inhibition (D(3) dopamine receptor): 35%
15 | CC[C@H](C)[C@H](C(=O)O)N1C[C@H](CN2CCC(c3cc(Cc4ccc(C(C)C)cc4)nn3CC)CC2)[C@@H](c2cccc(F)c2)C1 | 0.3 | 1.18 | 11 | 3.3 | < 0.14 | 19 | 
16 | CCn1nc(Cc2ccc(OC(C)(C)C)cc2)cc1C1CCN(C[C@H]2CN([C@@H](C(=O)O)C3CCCCC3)C[C@@H]2c2cccc(F)c2)CC1 | 0.5 | 1 | 11 | 27 | < 0.14 | 19 | 

Row | Compound | IC50 [1] [nM] | half-life (in vivo [2]) [h] | IC90 (HeLa [3]) [nM] | clearance (in vivo [4]) [mL/min/kg] | IC90 (HeLa [5]) [nM] | bioavailability (in vivo [6]) [%] | further results
17 | CCn1nc(Cc2ccc(-c3ccccc3)cc2)cc1C1CCN(C[C@H]2CN([C@@H](C(=O)O)C(C)(C)C)C[C@@H]2c2cccc(F)c2)CC1 | 0.6 | 8.9 | 100 | 0.23 | 1.2 | 33 | 
18 | CCCCOc1ccc(Cc2cc(C3CCN(C[C@H]4CN([C@@H](C(=O)O)[C@@H](C)CC)C[C@@H]4c4cccc(F)c4)CC3)n(CC)n2)cc1 | 1 | 1.2 | 11 | 4.8 | 0.4 | 22 | 
19 | CC[C@H](C)[C@H](C(=O)O)N1C[C@H](CN2CCC(c3cc(Cc4ccc(OC(C)(C)C)cc4)nn3CC)CC2)[C@@H](c2cccc(F)c2)C1 | 1.3 | 1.1 | 11 | 4 | < 0.14 | 76 | 
20 | CC[C@@H](C)[C@H](C(=O)O)N1C[C@H](CN2CCC(c3cc(Cc4ccc(OC5CCC5)cc4)nn3CC)CC2)[C@@H](c2cccc(F)c2)C1 | 0.4 | 2.1 | 33 | 0.75 | < 0.14 | 26 | 
21 | CCn1nc(Cc2cccc(OC)c2)cc1C1CCN(C[C@H]2CN([C@@H](C(=O)O)C(C)(C)C)C[C@@H]2c2cccc(F)c2)CC1 | 0.7 |  | 33 |  | < 0.14 |  | 
22 | CC[C@H](C)[C@H](C(=O)O)N1C[C@H](CN2CCC(c3cc(Cc4ccc(OC5CC5)cc4)nn3CC)CC2)[C@@H](c2cccc(F)c2)C1 | 0.3 | 1 | 11 | 1.9 | < 0.14 | 36 | 
23 | CCn1nc(Cc2cc(F)cc(F)c2)cc1C1CCN(C[C@H]2CN([C@@H](C(=O)O)C(C)C)C[C@@H]2c2cccc(F)c2)CC1 | 2.6 |  | 300 |  | 11 |  | 
24 | CCn1nc(Cc2ccc(OC3CCC3)cc2)cc1C1CCN(C[C@H]2CN([C@@H](C(=O)O)C(C)(C)C)C[C@@H]2c2cccc(F)c2)CC1 | 0.7 | 3.5 | 33 | 0.62 | 0.4 | 65 | 
25 | CC[C@H](C)[C@H](C(=O)O)N1C[C@H](CN2CCC(c3cc(Cc4ccc(OC(F)F)cc4)nn3CC)CC2)[C@@H](c2cccc(F)c2)C1 | 0.3 |  | 11 |  | < 0.14 |  | 
26 | CCn1nc(Cc2ccc(S(C)(=O)=O)cc2)cc1C1CCN(C[C@H]2CN([C@@H](C(=O)O)C3CCCCC3)C[C@@H]2c2cccc(F)c2)CC1 | 2.3 |  | 11 |  | 0.4 |  | 
27 | CCn1nc(Cc2ccc(OC(F)F)cc2)cc1C1CCN(C[C@H]2CN([C@@H](C(=O)O)C(C)C)C[C@@H]2c2cccc(F)c2)CC1 | 0.5 |  | 100 |  | < 0.14 |  | 
28 | CCn1nc(Cc2ccc(F)cc2)cc1C1CCN(C[C@H]2CN([C@@H](C(=O)O)C(C)C)C[C@@H]2c2cccc(F)c2)CC1 | 1.1 | 0.91 | > 300 | 7.6 | 11 | 7.8 | 
29 | CCOc1cccc(Cc2cc(C3CCN(C[C@H]4CN([C@@H](C(=O)O)[C@H](C)CC)C[C@@H]4c4cccc(F)c4)CC3)n(CC)n2)c1 | 0.8 |  | > 300 |  | < 0.14 |  | 
30 | CCn1nc(Cc2ccc(F)cc2F)cc1C1CCN(C[C@H]2CN([C@@H](C(=O)O)C(C)C)C[C@@H]2c2cccc(F)c2)CC1 | 5 |  | > 300 |  | 100 |  | 
31 | CCn1nc(Cc2cccnc2)cc1C1CCN(C[C@H]2CN([C@@H](C(=O)O)C(C)C)C[C@@H]2c2cccc(F)c2)CC1 | 13.1 |  | 300 |  | 11 |  | 
32 | CCCOc1ccc(Cc2cc(C3CCN(C[C@H]4CN([C@@H](C(=O)O)C(C)(C)C)C[C@@H]4c4cccc(F)c4)CC3)n(CC)n2)cc1 | 0.8 |  | 300 |  | 0.4 |  | 

Source: ChEMBL document CHEMBL1147446, “Antagonists of human CCR5 receptor containing 4-(pyrazolyl)piperidine side chains. Part 3: SAR studies on the benzylpyrazole segment” (Bioorg Med Chem Lett, 2004)
